This sample holds only a part of the variants without activity.
B1: tRNA (parent)
chain: GUUCCGUUGGCGUAAUGGUAACGCGUCUCCCUCCUAAGGAGAAGACUGCGGGUUCGAGUCCCGUACGGAACG

Variants of: B1
Experiment: yeast fitness relative to wild type (ratio to wild type); higher = fitter; tRNA-Arg(CCU), competitive growth, 37 C, YPD
How it was run: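 Genotype frequency changes were the basis for Darwinian fitness relative to wild type. The frequencies came from 100-nucleotide paired-end sequencing of gene amplicons from the start population and each end population of pooled yeast strains with tRNA-Arg(CCU) gene variants at the native locus. Competition ran in YPD at 37°C for 24 hours in six replicates, genotypes needed ≥ 100 starting reads, and estimates < 0.5 were set to 0.5.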

Yeast fitness, 0.76:
GUUUCGUUGGCGUAAUGGUAAGGCGUCUCCCUCCUAAGGAGAAGACUGCGGGUUCAAGUCCCGUACGGAACG [C4U C22G G56A]

Yeast fitness, 0.52:
GUUUCGUUGGCGUAAUGGUAAUGCGUCUCCUUCCUAAGGAGAAGACUGCGGGUUCGAGUGCCGUACGGAGCG [C4U C22U C31U C60G A70G]

Yeast fitness, 0.505:
GUUUCGUUGGCGUAAUGGUAACGUGUCUCCCUCCUAAGGAGAAGACUGCGGGUUCCAGUCCCGUACGGAACG [C4U C24U G56C]

Yeast fitness, 0.63:
GUUUCGUUGGCGUAAUGGUAACGUGUCUCCAUCCUAAGGAGAAGACUGCGGGUUCCAGUCCCGUACGGAACG [C4U C24U C31A G56C]

Yeast fitness, 0.588:
GUUUCGUUGGCGUAAUGGUAACGCGUCUACCUCCUCAGGUGAAGACUGCGAGUUCGAGUCCCGUACGGAACG [C4U C29A A36C A40U G51A]
GUUUCGUUGGCGUAAUGGUAACGCGUCUACCUCCUAAGGAGAAGACUGCGGGUUCGAGUCGCGUACGGAUCG [C4U C29A C61G A70U]

Yeast fitness, 0.689:
GUUUCGUUGGCGUAAUGGUAAGGCGUCUCCCUCCUAAGGAGAAGACUGCGGGUUCGAGUCCCGUACAGAACG [C4U C22G G67A]

Yeast fitness, ≤ 0.5:
GUUUCGUUGGCGUAAUGGUAACGCGUCUACCUCCUAAAGAGAAGACUGCGGGUUCGAGUCCCGUACGGUACG [C4U C29A G38A A69U]
GUUUCGUUGGCGUAAUGGUAACGCGUGUCCCUCCUAAGGAGAAGACUGCGGGAUCGAGUCCCGUACGGAACG [C4U C27G U53A]
GUUUCGUUGGCGUAAUGGUAAGGUGUCUCCCUCCUAAGGAGAAGACUGCGGGUUCGAGUCCGGUACGGAACG [C4U C22G C24U C62G]
GUUUCGUUGGCGUAAUGGUAAUGCAUCUCCUUCCUAAGGAGAAGACUGCGGGUUCGAGUGCCGUACGGAGCG [C4U C22U G25A C31U C60G A70G]
GUUUCGUUGGCGUAAUGGUAACGCGUGUCCCUCCUAAGGAGAAGCCUGCGGGUUCGAAUCCGGUACGGAACG [C4U C27G A45C G58A C62G]
GUUUCGUUGGCGUAAUGGUAACGCGUAUCCCUCCUAAGGCGAAGACUGCGGGUUCGAGUCCCGUACGGAACG [C4U C27A A40C]
GUUUCGUUGGCGUAAUGGUAACGCGUCUACCUCCUAAGGAAAAGACUGCGGGUUCGAGUCCCGUACGGAACG [C4U C29A G41A]
GUUUCGUUGGUGUAAUGGUAACGCCUCUCCCUCCUAAGGAAAAGACUGCGGGUUCGACUCCCGUACGGAACG [C4U C11U G25C G41A G58C]
GUUUCGUUGGCGUAAUGGUAACGCGUCUACCUCCUAAGGAGAAGACUGCGGCUUAGAGUCACGUACGUAACG [C4U C29A G52C C55A C61A G68U]
GUUUCGUUGGCGUAAUGGUAAAGCGUCUCCCUCCAAAGGAGAAGACUGGGGGUUCGAGUCCCCUACGGAACG [C4U C22A U35A C49G G63C]
GUUUCGUUGGCGUAAUGGUAACGCGUGUCCCUCCUAAGGAGAAGCCUGCGGGUUUGAGUCCCGUAAGGAACG [C4U C27G A45C C55U C66A]
GUUUCGUUGGCGUAAUGGUAAUGCGUCUCCACCCUAAGGAGAUGACUGCGGGUUCGAGUCCCGUACGGAACG [C4U C22U C31A U32C A43U]
GUUUCGUUGGCGUAAUGGUAACGCGUGUCCCUCCUAAGGAGAAGACUGCGGGUUCGAGUCCCAUACGGAACG [C4U C27G G63A]
GUUUCGUUGGCGUAAUGGUAACGUGUCUCCCUCCUCAGGAGAAGACUGCGGGUUCGAGUCCGGUAAGGAACG [C4U C24U A36C C62G C66A]
GUUUCGUUGGCGUAAUGGUAACGCGUCUGCCUCCUACGGAGAAGAGUGCGGGUUCGAGUCCCGUACGGAACG [C4U C29G A37C C46G]
GUUUCGUUGGCGUAAUGGUAACGGGUCUCCCUCCUAAGGAGAAGACUGCGGGUUGGAGUCCCGAACGGAACG [C4U C24G C55G U64A]
GUUUCGUUGGCGUAAUGGUAAUGGGUCUCCCUCCUAGGGAGAAGACUGCGGGUUCGAGUCCCGUACGGAACG [C4U C22U C24G A37G]
GUUUCGUUGGCGUAAUGGUAACGGGUCUCCCUCCUAAGGAGAAGACUGCGGGUUCGGGUCCCGUACGGAACG [C4U C24G A57G]
GUUUCGUUGGCGUAAUGGUAACGCGUCUACGUCCUAAGGAGCAGUCUGCGCGUUCGAGUCCCGUACGGAACG [C4U C29A C31G A42C A45U G51C]
GUUUCGUUGGCGUAAUGGUAACGUGUCUCCCUCCUCAGGAGAAGACUGUGGGUUCGAGUCCCGUACGGAACG [C4U C24U A36C C49U]
GUUUCGUUGGCGUAAUGGUAACGGGUCUCCCUCCUAAGGAGAAGACUGCAGGUUCGAGUCCCGUACGGAACG [C4U C24G G50A]
GUUUCGUUGGCGUAAUGGUAAGGCGUCUCCCUCCUAAGGAGAAGACUGCGGGUUCGAGUGCCGUACGGAACG [C4U C22G C60G]
GUUUCGUUGGCGUAAUGGUAACGAGUCUCCCUCCUAAGGAGAAGACUGCGGGUUCGGGUCCCGUACGGACCG [C4U C24A A57G A70C]
GUUUCGUUGGCGUAAUGGUAACGAGUCUCCCUCCUAAGGAGAAGACUGCGGGUUAGAGUCCUGUCCGGAACG [C4U C24A C55A C62U A65C]
GUUUCGUUGGCGUAAUGGUAACGCGUUUCCCUCCUAAGGAGAAGACUGCGGGGUCGAGUCCCGUACGGAACG [C4U C27U U53G]
GUUUCGUUGGCGUAAUGGUAACGGGUCUCCCUCCCAAGGAGAAGACUGCGGGUUCGGGUCCCGUACGGAACG [C4U C24G U35C A57G]
GUUUCGUUGGCGUAAUGGUAACGGGUCUCCCUCCUAAGGAGAAGACUGCGGGUUCGACUCCCGUACGGAACG [C4U C24G G58C]

Yeast fitness, 0.608:
GUUUCGUUGGCGUAAUGGUAACGCGUCUGCCUCCUAAGGAGAAGACUGCGGGUUCGAGUCCCGUACGGAACG [C4U C29G]

Yeast fitness, 0.532:
GUUUCGUUGGCGUAAUGGUAACGCGUUUCCCUCCUAAGGAGAAGACUGCGGGUUCGUGUCCCGUACGGAACG [C4U C27U A57U]

Yeast fitness, 0.51:
GUUUCGUUGGCGUAAUGGUAACGUGUCUCCCUCCUAAGGAGAAGACUGCGGGUUCGAGUCCCGUAUGGACCG [C4U C24U C66U A70C]

Yeast fitness, 0.65:
GUUUCGUUGGCGUAAUGGUAACGAGUCUCCCUCCUAAGGAGAAGACUGCGGGUUCGAGACCCGUACGGAACG [C4U C24A U59A]
